Measurements from ChEMBL document CHEMBL1177643, “Synthesis, DNA-binding ability and anticancer activity of benzothiazole/benzoxazole-pyrrolo[2,1-c][1,4]benzodiazepine conjugates” (Bioorg Med Chem, 2010).

Legend:
BT-549 = test: Growth inhibition of human BT549 cells after 48 hrs by sulforhodamine B assay; format: functional; details: BT-549, 48 h
Summary of the method: (§1)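 Dose–response in each cell line over at least five concentrations at 10-fold dilutions, with 48 h continuous exposure and sulforhodamine B read-out.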

UO-31 = test: Growth inhibition of human UO31 cells after 48 hrs by sulforhodamine B assay; format: functional; details: UO-31, 48 h
Summary of the method: (§2)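 Panel of 60 human cancer cell lines; for each compound, dose–response curves per cell line measured at a minimum of five concentrations at 10-fold dilutions. Cells exposed continuously to drug for 48 h, and growth was read out by sulforhodamine B staining.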

EKVX = test: Growth inhibition of human EKVX cells after 48 hrs by sulforhodamine B assay; format: functional; summary of the method: as §1
HCT-116 = test: Growth inhibition of human HCT116 cells after 48 hrs by sulforhodamine B assay; format: functional; details: HCT-116, 48 h; summary of the method: as §2
[1] = Growth inhibition of human […] cells after 48 hrs by sulforhodamine B assay; format: functional; summary of the method: as §2
CCRF-CEM = test: Growth inhibition of human CCRF-CEM cells after 48 hrs by sulforhodamine B assay; format: functional; summary of the method: as §1
SK-MEL-2 = test: Growth inhibition of human SK-MEL-2 cells after 48 hrs by sulforhodamine B assay; format: functional; details: SK-MEL-2, 48 h; summary of the method: as §2
Malme-3M = test: Growth inhibition of human MALME-3M cells after 48 hrs by sulforhodamine B assay; format: functional; summary of the method: as §2
MDA-MB-435 = test: Growth inhibition of human MDA-MB-435 cells after 48 hrs by sulforhodamine B assay; format: functional; details: MDA-MB-435, 48 h; summary of the method: as §2
CAKI-1 = test: Growth inhibition of human Caki1 cells after 48 hrs by sulforhodamine B assay; format: functional; details: CAKI-1, 48 h; summary of the method: as §1
A-375 [2] = test: Cell cycle arrest in human A375 cells assessed as accumulation at S phase at 2 uM after 24 hrs using propidium iodide staining by flow cytometry; format: functional
Summary of the method: (§3)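 A375 cells (5×10^5) grown 24 h, then exposed to compound 24 h (DMSO control). Trypsin–EDTA harvest, fixed in ice-cold 70% ethanol at 4 °C 30 min, RNase A 37 °C 30 min, propidium iodide staining. DNA content measured by flow cytometry on 20,000 events, gated as sub-G1/G0, G1, S and G2/M.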

SW-620 = test: Growth inhibition of human SW620 cells after 48 hrs by sulforhodamine B assay; format: functional; details: SW-620, 48 h; summary of the method: as §2
Calf thymus DNA = test: Binding affinity to calf thymus duplex-form DNA assessed as melting temperature at 1:5 compound/DNA ratio after 18 hrs; format: nucleic-acid assay; details: Bos taurus
SNB-75 = test: Growth inhibition of human SNB75 cells after 48 hrs by sulforhodamine B assay; format: functional; details: SNB-75, 48 h; summary of the method: as §2
HOP-62 = test: Growth inhibition of human HOP62 cells after 48 hrs by sulforhodamine B assay; format: functional; details: HOP-62, 48 h; summary of the method: as §2
IGROV-1 = test: Growth inhibition of human IGROV1 cells after 48 hrs by sulforhodamine B assay; format: functional; details: IGROV-1, 48 h; summary of the method: as §2
SF-539 = test: Growth inhibition of human SF539 cells after 48 hrs by sulforhodamine B assay; format: functional; details: SF-539, 48 h; summary of the method: as §2
SK-OV-3 = test: Growth inhibition of human SKOV3 cells after 48 hrs by sulforhodamine B assay; format: functional; details: SK-OV-3, 48 h; summary of the method: as §2
Hs-578T = test: Growth inhibition of human Hs 578T cells after 48 hrs by sulforhodamine B assay; format: functional; summary of the method: as §2
HOP-92 = test: Growth inhibition of human HOP92 cells after 48 hrs by sulforhodamine B assay; format: functional; details: HOP-92, 48 h; summary of the method: as §2
A-375 [3] = test: Cell cycle arrest in human A375 cells assessed as accumulation at G2/M phase at 2 uM after 24 hrs using propidium iodide staining by flow cytometry; format: functional; summary of the method: as §3
M14 = test: Growth inhibition of human M14 cells after 48 hrs by sulforhodamine B assay; format: functional; details: M14, 48 h; summary of the method: as §2
HCC 2998 = test: Growth inhibition of human HCC2998 cells after 48 hrs by sulforhodamine B assay; format: functional; details: HCC 2998, 48 h; summary of the method: as §2
A-375 [4] = test: Cell cycle arrest in human A375 cells assessed as accumulation at G0 phase at 2 uM after 24 hrs using propidium iodide staining by flow cytometry; format: functional; summary of the method: as §3
U-251 = test: Growth inhibition of human U251 cells after 48 hrs by sulforhodamine B assay; format: functional; details: U-251, 48 h; summary of the method: as §2
SF-295 = test: Growth inhibition of human SF295 cells after 48 hrs by sulforhodamine B assay; format: functional; details: SF-295, 48 h; summary of the method: as §2
OVCAR-3 = test: Growth inhibition of human OVCAR-3 cells after 48 hrs by sulforhodamine B assay; format: functional; details: OVCAR-3, 48 h; summary of the method: as §2
SNB-19 = test: Growth inhibition of human SNB19 cells after 48 hrs by sulforhodamine B assay; format: functional; details: SNB-19, 48 h; summary of the method: as §2
T47D = test: Growth inhibition of human T47D cells after 48 hrs by sulforhodamine B assay; format: functional; summary of the method: as §2
HT-29 = test: Growth inhibition of human HT-29 cells after 48 hrs by sulforhodamine B assay; format: functional; details: HT-29, 48 h; summary of the method: as §2
UACC-257 = test: Growth inhibition of human UACC257 cells after 48 hrs by sulforhodamine B assay; format: functional; details: UACC-257, 48 h; summary of the method: as §2
MDA-MB-231 = test: Growth inhibition of human MDA-MB-231 cells after 48 hrs by sulforhodamine B assay; format: functional; details: MDA-MB-231, 48 h; summary of the method: as §2
MCF7 = test: Growth inhibition of human MCF7 cells after 48 hrs by sulforhodamine B assay; format: functional; details: MCF7, 48 h; summary of the method: as §2
NCI-H322M = test: Growth inhibition of human NCI-H322M cells after 48 hrs by sulforhodamine B assay; format: functional; summary of the method: as §2
OVCAR-5 = test: Growth inhibition of human OVCAR5 cells after 48 hrs by sulforhodamine B assay; format: functional; details: OVCAR-5, 48 h; summary of the method: as §2
RXF 393 = test: Growth inhibition of human RXF393 cells after 48 hrs by sulforhodamine B assay; format: functional; details: RXF 393, 48 h; summary of the method: as §2
COLO 205 = test: Growth inhibition of human COLO205 cells after 48 hrs by sulforhodamine B assay; format: functional; details: COLO 205, 48 h; summary of the method: as §1
NCI/ADR-RES = test: Growth inhibition of human NCI/ADR-RES cells after 48 hrs by sulforhodamine B assay; format: functional; summary of the method: as §2
ACHN = test: Growth inhibition of human ACHN cells after 48 hrs by sulforhodamine B assay; format: functional; summary of the method: as §1
A549 = test: Growth inhibition of human A549 cells after 48 hrs by sulforhodamine B assay; format: functional; details: A549, 48 h; summary of the method: as §1
NCI-H460 = test: Growth inhibition of human NCI-H460 cells after 48 hrs by sulforhodamine B assay; format: functional; details: NCI-H460, 48 h; summary of the method: as §2
SK-MEL-28 = test: Growth inhibition of human SK-MEL-28 cells after 48 hrs by sulforhodamine B assay; format: functional; details: SK-MEL-28, 48 h; summary of the method: as §2
TK-10 = test: Growth inhibition of human TK10 cells after 48 hrs by sulforhodamine B assay; format: functional; details: TK-10, 48 h; summary of the method: as §2
K562 = test: Growth inhibition of human K562 cells after 48 hrs by sulforhodamine B assay; format: functional; details: K562, 48 h; summary of the method: as §2
HCT-15 = test: Growth inhibition of human HCT15 cells after 48 hrs by sulforhodamine B assay; format: functional; details: HCT-15, 48 h; summary of the method: as §2

Compound: COc1cc(-c2nc3ccccc3s2)ccc1OCCCCCOc1cc2c(cc1OC)C(=O)N1CCC[C@H]1C=N2
- GI50 (BT-549): 21.9 nM
- GI50 (UO-31): 200 nM
- GI50 (EKVX): 204 nM
- GI50 (HCT-116): 38.9 nM
- GI50 [1]: 74.1 nM
- GI50 (CCRF-CEM): 21.9 nM
- GI50 (SK-MEL-2): 178 nM
- GI50 (Malme-3M): 145 nM
- GI50 (MDA-MB-435): 85.1 nM
- GI50 (CAKI-1): 117 nM
- Activity (A-375 [2]): 3.11%
- GI50 (SW-620): 56.2 nM
- ΔTm (Calf thymus DNA): 6.3 °C
- GI50 (SNB-75): 145 nM
- GI50 (HOP-62): 45.7 nM
- GI50 (IGROV-1): 347 nM
- GI50 (SF-539): 39.8 nM
- GI50 (SK-OV-3): 178 nM
- GI50 (Hs-578T): 141 nM
- GI50 (HOP-92): 44.7 nM
- Activity (A-375 [3]): 3.1%
- GI50 (M14): 39.8 nM
- GI50 (HCC 2998): 126 nM
- Activity (A-375 [4]): 26.75%
- GI50 (U-251): 33.9 nM
- GI50 (SF-295): 67.6 nM
- GI50 (OVCAR-3): 97.7 nM
- GI50 (SNB-19): 219 nM
- GI50 (T47D): 14.1 nM
- GI50 (HT-29): 40.7 nM
- GI50 (UACC-257): 186 nM
- GI50 (MDA-MB-231): 89.1 nM
- GI50 (MCF7): 19.1 nM
- GI50 (NCI-H322M): 302 nM
- GI50 (OVCAR-5): 70.8 nM
- GI50 (RXF 393): 51.3 nM
- GI50 (COLO 205): 60.3 nM
- GI50 (NCI/ADR-RES): 269 nM
- GI50 (ACHN): 53.7 nM
- GI50 (A549): 240 nM
- GI50 (NCI-H460): 39.8 nM
- GI50 (SK-MEL-28): 331 nM
- GI50 (TK-10): 331 nM
- GI50 (K562): 20.4 nM
- GI50 (HCT-15): 224 nM
